What was measured:
Vero [1] = assay: Compound was tested for antiviral activity against Herpes Simplex virus Type-2(MS) in vero cells; assay type: functional, cell-based; conditions: Chlorocebus sabaeus
How it was run: (§1)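 Plaque reduction in Vero cell monolayers infected with about 50 PFU of HSV-1 or HSV-2. A concentration range of compound was included in an agarose overlay and kept present throughout. Plaques were counted 3 days post-infection. IC50 is the concentration giving a plaque count 50% of untreated controls. Stocks were 10 mg/mL in Me2SO, diluted in test medium.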

Vero [2] = assay: Compound was tested for antiviral activity against Herpes Simplex virus Type-1(HFEM) in vero cells; assay type: functional, cell-based; conditions: Chlorocebus sabaeus; how it was run: as §1
MRC5 [3] = assay: Compound was tested for antiviral activity against Herpes Simplex virus Type-1(HFEM) in human lung fibroblasts (MRC-5); assay type: functional
How it was run: (§2)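 Virus yield reduction in MRC-5 cells infected at a multiplicity of about 1 PFU/cell. A concentration range of compound was added in culture medium after virus adsorption and kept present throughout. Supernatants were harvested 24 h post-infection and titrated on Vero cells. IC90 is the concentration reducing infectious yield by 90% versus untreated controls.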

MRC5 [4] = assay: Compound was tested for antiviral activity against Herpes Simplex virus Type-1(20132) in human lung fibroblasts (MRC-5); assay type: functional; how it was run: as §2
MRC5 [5] = assay: Compound was tested for antiviral activity against Herpes Simplex virus Type-2(21929) in human lung fibroblasts (MRC-5); assay type: functional; how it was run: as §2
MRC5 [6] = assay: Compound was tested for antiviral activity against Herpes Simplex virus Type-2(20605) in human lung fibroblasts (MRC-5); assay type: functional; how it was run: as §2
MRC5 [7] = assay: Compound was tested for antiviral activity against Herpes Simplex virus Type-2(MS) in human lung fibroblasts (MRC-5); assay type: functional; how it was run: as §2
MRC5 [8] = assay: Compound was tested for antiviral activity against Herpes Simplex virus Type-1(18189) in human lung fibroblasts (MRC-5); assay type: functional; how it was run: as §2
MRC5 [9] = assay: Compound was tested for antiviral activity against Herpes Simplex virus Type-1(19407) in human lung fibroblasts (MRC-5); assay type: functional; how it was run: as §2
MRC5 [10] = assay: Compound was tested for antiviral activity against Herpes Simplexin human lung fibroblasts (MRC-5)in vero cells; assay type: functional
MRC5 [11] = assay: compound was tested for antiviral activity against Herpes Simplex virus Type-1(18189) in human lung fibroblasts (MRC-5); assay type: functional; how it was run: as §2
MRC5 [12] = assay: compound was tested for antiviral activity against Herpes Simplex virus Type-2(20605) in human lung fibroblasts (MRC-5); assay type: functional; how it was run: as §2
MRC5 [13] = assay: compound was tested for antiviral activity against Herpes Simplex virus Type-1(20132) in human lung fibroblasts (MRC-5); assay type: functional; how it was run: as §2
MRC5 [14] = assay: compound was tested for antiviral activity against Herpes Simplex virus Type-1(19407) in human lung fibroblasts (MRC-5); assay type: functional; how it was run: as §2
MRC5 [15] = assay: compound was tested for antiviral activity against Herpes Simplex virus Type-2(21929) in human lung fibroblasts (MRC-5); assay type: functional; how it was run: as §2
MRC5 [16] = assay: compound was tested for antiviral activity against Herpes Simplex virus Type-1(HFEM) in human lung fibroblasts (MRC-5); assay type: functional; how it was run: as §2
MRC5 [17] = assay: compound was tested for antiviral activity against Herpes Simplex virus Type-2(MS) in human lung fibroblasts (MRC-5); assay type: functional; how it was run: as §2
MRC5 [18] = assay: compound was tested for antiviral activity against Herpes Simplex virus Type-2(17409) in human lung fibroblasts (MRC-5); assay type: functional; how it was run: as §2

Structure (SMILES)	IC50 (Vero [1])	IC50 (Vero [2])	also measured
CCCCCOC(=O)CC(CO)CCn1cnc2c(O)nc(N)nc21 (configuration not stated)	15000 nM	6000 nM	
COc1nc(N)nc2c1ncn2CCC(CO)CO	236000 nM	> 250000 nM	
Nc1nc(O)c2ncn(CCC(CC(=O)O)CC(=O)O)c2n1	10000 nM	5800 nM	
COC(=O)CC(CO)CCn1cnc2c(O)nc(N)nc21 (configuration not stated)	31000 nM	81000 nM	
CCCCCCCCCCCCCCCOC(=O)CC(CO)CCn1cnc2c(O)nc(N)nc21 (configuration not stated)	128000 nM	33000 nM	
CCCCCOC(=O)CC(CCn1cnc2c(O)nc(N)nc21)CC(=O)OCCCCC	3600 nM	4200 nM	
Nc1nc2c(ncn2COCCO)c(=O)[nH]1 [ACYCLOVIR]	2500 nM	3800 nM	IC90 (MRC5 [3]): 4800 nM; IC90 (MRC5 [4]): 900 nM; IC90 (MRC5 [5]): 900 nM; IC90 (MRC5 [6]): 300 nM; IC90 (MRC5 [7]): 1200 nM; IC90 (MRC5 [8]): 700 nM; IC90 (MRC5 [9]): 1400 nM; IC90 (MRC5 [10]): 700 nM
Nc1nc(O)c2ncn(CCC(CO)CO)c2n1 [PENCICLOVIR]	6400 nM	6400 nM	IC90 (MRC5 [11]): 500 nM; IC90 (MRC5 [12]): 800 nM; IC90 (MRC5 [13]): 600 nM; IC90 (MRC5 [14]): 600 nM; IC90 (MRC5 [15]): 900 nM; IC90 (MRC5 [16]): 1300 nM; IC90 (MRC5 [17]): 1100 nM; IC90 (MRC5 [18]): 900 nM

— ChEMBL document CHEMBL1123836, “Synthesis and antiviral activity of 9-[4-hydroxy-3-(hydroxymethyl)but-1-yl]purines” (J Med Chem, 1987)
